The values that follow come from PMC10205775 (Saudi Pharmaceutical Journal : SPJ, 2023).

As a reminder, the IC50 is the concentration that gives 50% inhibition.

The test system of one assay is HepG2. The assay can be described thus: MTT antiproliferative assay, HepG2. In kind it is cell-based. To be noted: Homo sapiens, HepG2, read-out: In vitro Cytotoxicity IC50 HepG2. (In general: Tetrazolium assays rely on reduction of a dye to a coloured formazan, in cell work by metabolically active cells.)
Another assay relates to MCF-7. The assay can be described thus: MTT antiproliferative assay, MCF-7. Conditions: Homo sapiens, MCF7, read-out: In vitro Cytotoxicity IC50 MCF-7.
The next assay concerns MDA-MB-231. The assay can be described thus: MTT antiproliferative assay, MDA-MB-231. Conditions: Homo sapiens, MDA-MB-231, read-out: In vitro Cytotoxicity IC50 MDA-MB-231. The assay is classed as cell-based.
The test system of the next assay is HeLa. The assay can be described thus: MTT antiproliferative assay, HeLa. Conditions: Homo sapiens, read-out: In vitro Cytotoxicity IC50 HeLa.
The next assay addresses CDK2 (Homo sapiens, UniProt P24941). The assay can be described thus: In vitro protein kinase assay, CDK2. In kind it is biochemical.
The next assay addresses Her2 (Homo sapiens, UniProt P04626). The assay can be described thus: In vitro protein kinase assay, Her2. In kind it is biochemical.
The next assay deals with EGFR (Homo sapiens, UniProt P00533). The assay can be described thus: In vitro protein kinase assay, EGFR. In kind it is biochemical.
Chain of EGFR (P00533 25-1210): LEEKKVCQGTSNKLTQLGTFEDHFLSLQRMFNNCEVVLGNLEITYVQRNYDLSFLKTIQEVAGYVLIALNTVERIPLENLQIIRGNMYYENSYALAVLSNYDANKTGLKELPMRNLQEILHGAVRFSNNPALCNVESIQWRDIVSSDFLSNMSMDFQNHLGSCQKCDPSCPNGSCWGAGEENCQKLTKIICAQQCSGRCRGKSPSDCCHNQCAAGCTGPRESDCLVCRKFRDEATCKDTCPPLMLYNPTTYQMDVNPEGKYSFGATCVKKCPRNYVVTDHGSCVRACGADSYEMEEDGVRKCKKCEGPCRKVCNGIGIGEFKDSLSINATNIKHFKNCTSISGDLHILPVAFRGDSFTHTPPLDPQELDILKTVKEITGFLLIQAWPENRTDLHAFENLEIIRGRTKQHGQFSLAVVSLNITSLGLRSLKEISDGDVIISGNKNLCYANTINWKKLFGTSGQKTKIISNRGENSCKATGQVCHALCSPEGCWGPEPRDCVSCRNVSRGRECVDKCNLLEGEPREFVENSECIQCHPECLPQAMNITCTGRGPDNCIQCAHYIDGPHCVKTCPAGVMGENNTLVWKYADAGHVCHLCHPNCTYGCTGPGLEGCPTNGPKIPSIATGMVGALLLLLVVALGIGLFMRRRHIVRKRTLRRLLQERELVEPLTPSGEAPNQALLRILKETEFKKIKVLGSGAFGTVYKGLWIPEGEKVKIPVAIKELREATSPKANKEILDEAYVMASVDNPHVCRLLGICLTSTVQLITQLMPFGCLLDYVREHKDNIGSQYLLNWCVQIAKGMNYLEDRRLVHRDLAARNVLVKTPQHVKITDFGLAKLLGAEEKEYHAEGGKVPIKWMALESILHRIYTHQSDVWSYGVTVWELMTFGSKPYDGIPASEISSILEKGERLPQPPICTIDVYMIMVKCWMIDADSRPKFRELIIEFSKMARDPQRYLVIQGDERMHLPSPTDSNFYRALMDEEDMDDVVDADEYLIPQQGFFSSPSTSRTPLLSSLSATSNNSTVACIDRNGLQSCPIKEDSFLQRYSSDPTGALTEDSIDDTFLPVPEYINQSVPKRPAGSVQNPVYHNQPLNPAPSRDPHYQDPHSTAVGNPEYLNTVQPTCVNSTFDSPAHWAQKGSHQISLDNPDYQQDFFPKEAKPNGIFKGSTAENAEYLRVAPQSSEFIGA
Assay [1] relates to HepG2 cells. The assay can be described thus: Cell cycle distribution by flow cytometry. The assay is classed as cell-based, human. To be noted: 8.39 μM of compound 7, 24 h. For orientation: In flow cytometry, cells or beads pass a laser one at a time.
A further assay concerns Caspase 9. The assay can be described thus: Apoptotic protein expression, Caspase 9. In kind it is cell-based, human. Conditions: HepG2 cells, 8.39 μM of compound 7, 24 h; control = 1. The gist of the method:
(§1)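 HepG2 cells were incubated with 8.39 μM test compound for 24 h. Apoptotic protein levels were measured by a previously reported method. Expression was normalised to β-actin and given as fold change versus untreated HepG2 cells, which were set to 1. Values are means of three experiments.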

The test system of another assay is Caspase 3. The assay can be described thus: Apoptotic protein expression, Caspase 3. In kind it is cell-based, human. To be noted: HepG2 cells, 8.39 μM of compound 7, 24 h; control = 1. The method in brief:
as §1

In assay [2] the test system is HepG2 cells. The assay can be described thus: Annexin-V/propidium iodide double staining apoptosis assay. The assay is classed as cell-based, human. Conditions: 24 h incubation.
For the next assay, the target named is VEGFR2 (Homo sapiens, UniProt P35968). The assay can be described thus: In vitro protein kinase assay, VEGFR2. The assay is classed as biochemical.
Chain of VEGFR2 (P35968 20-1356): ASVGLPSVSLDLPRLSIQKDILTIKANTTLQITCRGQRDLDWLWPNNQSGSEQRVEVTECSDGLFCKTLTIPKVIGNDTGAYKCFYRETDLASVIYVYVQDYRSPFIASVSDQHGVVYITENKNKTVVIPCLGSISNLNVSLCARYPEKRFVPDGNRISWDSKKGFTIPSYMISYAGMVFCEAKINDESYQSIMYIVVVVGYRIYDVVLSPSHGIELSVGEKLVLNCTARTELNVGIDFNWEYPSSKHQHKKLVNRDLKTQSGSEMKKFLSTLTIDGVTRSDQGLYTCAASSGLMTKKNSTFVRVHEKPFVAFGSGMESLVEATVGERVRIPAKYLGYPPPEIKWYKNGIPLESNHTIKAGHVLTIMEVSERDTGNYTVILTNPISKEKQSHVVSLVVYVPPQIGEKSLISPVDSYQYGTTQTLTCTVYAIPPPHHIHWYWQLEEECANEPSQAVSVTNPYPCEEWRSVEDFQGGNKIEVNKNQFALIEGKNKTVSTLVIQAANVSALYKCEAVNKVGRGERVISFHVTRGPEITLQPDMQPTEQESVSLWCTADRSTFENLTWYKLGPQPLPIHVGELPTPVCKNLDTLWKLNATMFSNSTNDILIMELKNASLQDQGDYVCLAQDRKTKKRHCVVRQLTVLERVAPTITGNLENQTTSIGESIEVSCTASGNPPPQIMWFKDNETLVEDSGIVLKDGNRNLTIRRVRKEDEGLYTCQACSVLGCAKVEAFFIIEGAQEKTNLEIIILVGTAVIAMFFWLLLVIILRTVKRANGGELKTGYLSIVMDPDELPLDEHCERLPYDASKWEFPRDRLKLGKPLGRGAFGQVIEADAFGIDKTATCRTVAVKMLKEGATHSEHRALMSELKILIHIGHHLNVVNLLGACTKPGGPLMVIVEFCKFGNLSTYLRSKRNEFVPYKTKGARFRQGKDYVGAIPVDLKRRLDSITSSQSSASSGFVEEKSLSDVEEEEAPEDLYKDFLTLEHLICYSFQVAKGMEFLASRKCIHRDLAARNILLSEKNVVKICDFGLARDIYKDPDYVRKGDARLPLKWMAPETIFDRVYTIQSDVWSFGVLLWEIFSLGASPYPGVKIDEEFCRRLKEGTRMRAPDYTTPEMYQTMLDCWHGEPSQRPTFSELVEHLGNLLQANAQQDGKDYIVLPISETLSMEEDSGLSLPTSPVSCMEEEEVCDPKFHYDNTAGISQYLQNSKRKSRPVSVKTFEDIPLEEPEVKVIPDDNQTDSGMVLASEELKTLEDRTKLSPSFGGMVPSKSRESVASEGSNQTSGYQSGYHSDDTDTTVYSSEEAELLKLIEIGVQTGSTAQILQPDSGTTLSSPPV
Assay [3] deals with HepG2, MCF-7, MDA-MB-231 and HeLa. The assay can be described thus: MTT antiproliferative assay, all tested cell lines. In kind it is cell-based. Conditions: Homo sapiens, read-out: IC50 values against all tested cell lines (range).

Where “and” joins values, the source holds several entries; their conditions need not be identical. Equal values may be shown once.

Chain of Her2 (P04626 23-1255): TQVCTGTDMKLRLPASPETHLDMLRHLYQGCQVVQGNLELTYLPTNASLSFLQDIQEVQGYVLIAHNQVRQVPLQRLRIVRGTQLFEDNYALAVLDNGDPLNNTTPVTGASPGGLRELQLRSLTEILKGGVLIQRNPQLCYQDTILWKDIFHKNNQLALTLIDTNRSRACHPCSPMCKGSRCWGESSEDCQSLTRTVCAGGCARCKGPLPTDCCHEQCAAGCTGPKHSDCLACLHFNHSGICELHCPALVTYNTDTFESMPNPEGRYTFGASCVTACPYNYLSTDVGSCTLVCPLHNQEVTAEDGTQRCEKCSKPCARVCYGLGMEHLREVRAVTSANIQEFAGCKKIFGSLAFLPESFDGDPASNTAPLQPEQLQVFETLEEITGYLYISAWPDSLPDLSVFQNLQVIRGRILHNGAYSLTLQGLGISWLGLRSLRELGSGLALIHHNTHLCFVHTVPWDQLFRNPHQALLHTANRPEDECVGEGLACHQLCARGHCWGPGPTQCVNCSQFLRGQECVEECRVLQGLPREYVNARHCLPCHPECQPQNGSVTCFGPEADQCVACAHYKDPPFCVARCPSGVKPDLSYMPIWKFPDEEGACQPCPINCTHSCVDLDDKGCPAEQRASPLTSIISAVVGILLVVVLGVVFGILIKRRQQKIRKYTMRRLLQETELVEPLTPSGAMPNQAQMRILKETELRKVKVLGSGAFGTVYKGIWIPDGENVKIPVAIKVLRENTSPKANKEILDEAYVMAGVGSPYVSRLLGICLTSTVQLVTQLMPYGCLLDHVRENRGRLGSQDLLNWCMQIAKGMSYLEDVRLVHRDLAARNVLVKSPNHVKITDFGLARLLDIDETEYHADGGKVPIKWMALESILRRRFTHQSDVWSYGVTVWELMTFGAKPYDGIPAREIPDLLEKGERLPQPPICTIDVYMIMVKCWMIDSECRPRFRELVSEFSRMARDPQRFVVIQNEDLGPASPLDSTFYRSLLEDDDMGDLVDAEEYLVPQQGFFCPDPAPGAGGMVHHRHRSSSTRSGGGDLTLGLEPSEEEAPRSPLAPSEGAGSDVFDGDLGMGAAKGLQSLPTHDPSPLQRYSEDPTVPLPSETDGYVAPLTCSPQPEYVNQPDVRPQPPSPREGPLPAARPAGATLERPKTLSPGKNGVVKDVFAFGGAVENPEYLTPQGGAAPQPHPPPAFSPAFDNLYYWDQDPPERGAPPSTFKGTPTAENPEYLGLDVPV

With `COc1cccc2c1C(=O)c1c(O)c3c(c(O)c1C2=O)C[C@@](O)(C(=O)CO)C[C@@H]3O[C@H]1C[C@H](N)[C@H](O)[C@H](C)O1` [Doxorubicin, reference compound], the IC50 with HepG2 stood at 4.5 ± 0.2 µM.
`O=C1Nc2ccc(Cl)cc2C1=NNc1ncnc2[nH]ccc12` [Compound 4, 3-(2-(7H-pyrrolo[2,3-d]pyrimidin-4-yl)hydrazineylidene)-5-chloroindolin-2-one]: the half-inhibitory concentration (IC50) in the assay with HepG2 came to 28.4 ± 2.1 µM; with MCF-7, 33.9 ± 2.2 µM; with MDA-MB-231, 21.1 ± 1.8 µM; in the assay on HeLa, 24.2 ± 1.8 µM.
On to `O=C1Nc2ccc(F)cc2C1=NNc1ncnc2[nH]ccc12` [Compound 5, 3-(2-(7H-pyrrolo[2,3-d]pyrimidin-4-yl)hydrazineylidene)-5-fluoroindolin-2-one], for which the IC50 in the assay on HepG2 came out at 37.3 ± 2.5 µM; in the assay with MCF-7, 41.6 ± 2.6 µM; in the assay on MDA-MB-231, 32.5 ± 2.1 µM; in the assay with HeLa, 29.1 ± 2 µM.
For `COc1ccc2c(c1)C(=NNc1ncnc3[nH]ccc13)C(=O)N2` [Compound 7, 3-(2-(7H-pyrrolo[2,3-d]pyrimidin-4-yl)hydrazineylidene)-5-methoxyindolin-2-one], the IC50 came out at 8.39 ± 0.7 µM in the assay with HepG2; 9.08 ± 0.7 µM in the assay on MCF-7; 302 ± 16 nM against CDK2; 157 ± 22 nM against Her2; 166 ± 10 nM at EGFR; 5.28 ± 0.3 µM with MDA-MB-231. Moreover, the IC50 worked out at 6.37 ± 0.3 µM in the assay with HeLa and 224 ± 12 nM against VEGFR2. In addition, the “DNA content (%) %G1” value in the assay with HepG2 cells [1] is listed as 54.22%. Moreover, in the assay on HepG2 cells [1], the “DNA content (%) %G2/M” value stood at 11.02%. Also, in the assay on HepG2 cells [1], the “DNA content (%) %S” value is 34.76%. For the same compound, the “DNA content (%) %Sub–G1” value in the assay with HepG2 cells [1] amounted to 32.34%. For the same compound, the “increase of the DNA in the sub-G1 compared to untreated cells” value with HepG2 cells [1] is given as 17 fold. Besides, the “Folds of gene expression (Normalized to β-actin) Caspase 9” value in the assay on Caspase 9 is 3.3 fold and 3.295 fold. Further, the “Folds of gene expression (Normalized to β-actin) Caspase 3” value in the assay with Caspase 3 was 5.42 fold and 5.421 fold. Moreover, the “Apoptosis Early” value in the assay with HepG2 cells [2] is on record as 9.91%. Also, in the assay with HepG2 cells [2], the “Apoptosis Late” value is on record as 15.92%. In addition, in the assay on HepG2 cells [2], the “Apoptosis Total” value is listed as 32.34%. Further, the Necrosis in the assay with HepG2 cells [2] was 6.51%.
Consider `O=C1Nc2ccccc2C1=NNc1ncnc2[nH]ccc12` [Compound 3, 3-(2-(7H-pyrrolo[2,3-d]pyrimidin-4-yl)hydrazineylidene)indolin-2-one], for which the IC50 is 19.1 ± 1.4 µM with HepG2; 14.2 ± 1.2 µM in the assay on MCF-7; 7.86 to 27.6 µM in assay [3]; 7.86 ± 0.6 µM in the assay on MDA-MB-231; 9.86 ± 0.7 µM with HeLa.
`Cc1ccc2c(c1)C(=NNc1ncnc3[nH]ccc13)C(=O)N2` [Compound 6, 3-(2-(7H-pyrrolo[2,3-d]pyrimidin-4-yl)hydrazineylidene)-5-methylindolin-2-one]: the 50% inhibitory concentration (IC50) in the assay on HepG2 is 11.7 ± 0.9 µM; in the assay with MCF-7, 27.6 ± 2 µM; in [3], 7.86 to 27.6 µM; with MDA-MB-231, 15.2 ± 1.1 µM; in the assay on HeLa, 19.8 ± 1.3 µM.
For `O=C1Nc2ccc([N+](=O)[O-])cc2C1=NNc1ncnc2[nH]ccc12` [Compound 8, 3-(2-(7H-pyrrolo[2,3-d]pyrimidin-4-yl)hydrazineylidene)-5-nitroindolin-2-one], the IC50 with HepG2 came out at 52.1 ± 2.9 µM; with MCF-7, 48.5 ± 2.8 µM; with MDA-MB-231 it was 36.9 ± 2.4 µM; with HeLa it was 38 ± 2.2 µM.
